Bioassay records: PubChem, several laboratories
Most compounds without a hit are left out; they make up all but 3.9% or so of the library.
Gli-Sufu antag: antagonists of Gli-Sufu signaling | AID 588413 | Sufu-KO-LIGHT fibroblasts, Gli luciferase reporter luminescence | 340,000 tested, 0.74% active | inhibition, % at 5 µM;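 active means inhibition above about 55%, limit read from the data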;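 further: 0% = DMSO-treated cells and 100% = wells with medium but no cells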
UPR CHOP act: apoptotic UPR (CHOP) activation; CHO-CHOP luciferase reporter, luminescence; percent of tunicamycin response over DMSO baseline; activation, % at 10 µM; 330,000 tested, 0.34% active; AID 449763;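 active means at 10 µM dose, activation of 40% or more, normalized to positive control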;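 further: 100% = tunicamycin at 10 µg/mL and 0% = DMSO alone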
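measured by = luciferase luminescence | assay system = CHO-CHOP cells, stable luciferase reporter of PERK-eIF2a-CHOP signalling | amount = 500 reporter cells seeded per well | timing = 6 h compound exposure at 37 °C after overnight seeding | controls = positive tunicamycin 10 µg/mL, negative DMSO alone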
CHOP inhibitor: inhibitors of CHOP induction in ER stress response | CHO-K1 CHOP-promoter luciferase, tunicamycin-induced, 15-18 h | inhibition, % at 10 µM | 220,000 tested, 3.8% active | AID 2732;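 active means compounds that reduced the stress-induced luciferase reporter signal by more than about 70% of percent inhibition, limit read from the data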;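 further: 0% = tunicamycin plus vehicle and 100% = wells without tunicamycin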
697 NFkB inh: inhibitors of the PMA/ionomycin-induced NF-kB reporter in 697 B cells. 697 B-cell NF-kB luciferase reporter, 16 h. 330,000 tested, 0.33% active. inhibition, % at 4 µM; in the data active means inhibition above about 35%
Jurkat NFkB inh: lowers PMA/ionomycin-induced NF-kB signal in Jurkat cells; PMA/ionomycin-induced NF-kB luciferase reporter, luminescence; inhibition, % at 4 µM; 330,000 tested, 0.53% active; AID 435003; in the data active means inhibition above about 50%
XBP1 UPR activ: adaptive UPR (XBP1) activation. CHO-XBP1 luciferase reporter, IRE1-XBP1 UPR activation, luminescence; percent of tunicamycin response, DMSO as zero. activation, % at 20 µM. 330,000 tested, 0.33% active;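 active means versus positive control, 20 µM dose yields 30% or more activation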;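 further: 100% = tunicamycin at 10 µg/mL and 0% = DMSO only wells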
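Material: CHO cell line with stable XBP1 luciferase reporter; buffer or medium: F12 medium containing 10% fetal bovine serum; compound: single point, 20 µM final compound, 1% DMSO; incubation: 6 h treatment, 37 °C; measured by: glow luminescence from Steady-Glo reagent; evaluation: activation, % of tunicamycin; control set: tunicamycin high, DMSO low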
Jurkat NFkB conf: lowers PMA/ionomycin-induced NF-kB signal in Jurkat cells; Jurkat NF-kB luciferase, 16 h; inhibition, % at 4 µM; shares compounds with Jurkat NFkB inh; 2,700 tested, 27% active;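 active means inhibition reaching about 45% at 4 µM in either replicate, limit read from the data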;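 further: plate controls were PMA/ionomycin stimulated DMSO wells for no effect and unstimulated DMSO wells for full effect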
* = called active by the depositor; nt = not tested or not shown.

SMILES	Gli-Sufu antag	UPR CHOP act	CHOP inhibitor	697 NFkB inh	Jurkat NFkB inh	XBP1 UPR activ	Jurkat NFkB conf
Cc1onc(-c2ccccc2)c1C(=O)N1CCN(c2ccccc2)CC1	2	3	nt	0	23	-5	nt
Cc1cccn2c(=O)c3cc(C(=O)NC4CCCCC4)n(C)c3nc12	-7	7	nt	-19	17	15	nt
COCCOC(=O)c1[nH]c2c(c1C)C(=O)CC(c1ccco1)C2 (configuration not stated)	-4	0	nt	-15	60*	6	10
COc1ccc(-c2nc3ccccc3s2)cc1NC(C)=O	-85	6	36	-117	-183	4	-73
CC(C)NC(=O)CSc1ncccc1-c1nc2ccccc2[nH]1	-8	2	nt	1	-17	-2	nt
O=C(Nc1ccc(Cl)cn1)c1cc2ccccc2o1	-80	3	1	-232	-152	-2	-102
CC(=O)N1CCc2c(sc(NC(=O)CS(=O)(=O)c3ccc(F)cc3)c2C(N)=O)C1	-7	2	nt	6	6	-2	nt
Cc1ccc(NC(=O)Nc2ccc3c(c2)OCO3)cc1F	-114	6	nt	-104	-174	-2	-52
C=CCc1ccccc1OCC(O)CNC (configuration not stated)	6	1	57	-7	-12	0	nt
CN(CC(=O)Nc1ccccc1Cl)C(=O)Cn1cnc2ccc(Cl)cc2c1=O	-4	1	nt	4	-18	0	nt
CN1CCN(C(=O)c2cnn(-c3ccccc3)c2NC(=O)c2ccc(Br)cc2)CC1	-2	-1	nt	-15	-7	-1	nt
O=C(Nc1nc2ccccc2[nH]1)c1cccc(F)c1	-19	1	nt	-190	-150	-3	-107
CN1C2=CC=CC=CC2=[N+](C)C12C([N+](=O)[O-])=CC(=[N+]([O-])[O-])C=C2[N+](=O)[O-] (configuration not stated)	-9	0	-36	-80	73*	-1	19
CCOC(=O)c1cc(CC)sc1NC(=O)c1cccc(N2C(=O)CCC2=O)c1	1	6	29	-68	57*	2	8
NC(=S)N1N=C(c2ccccc2)CC1=O	2	nt	nt	nt	nt	nt	nt
COc1ccc(-c2nc(-c3ccc(Br)o3)no2)cc1	-109	-1	76*	-242	-203	-5	-148
COc1ccc(OC)c(Nc2cc(C)nc3ccc(C)cc23)c1	0	0	nt	-56	62*	0	15
c1ccc(-c2noc(-c3ccc4ccccc4c3)n2)nc1	62*	-9	93*	12	54*	-7	77*
COc1ccc(NS(=O)(=O)c2ccc3c(c2)CCC(=O)N3)cc1O	19	-2	nt	11	-2	3	nt
CC1=C([N+](=O)[O-])C(c2ccccc2)C2=C(N1)c1ccccc1C2=O (configuration not stated)	31	-1	20	17	61*	12	47*
CCOc1ccc(NC(=O)C(=S)NC2CCCCC2)cc1	-69	4	4	-33	-72	3	nt
Cc1cc(C)cc(C(=O)NCC(=O)NNC(=O)CSc2ccccc2F)c1	6	-1	nt	5	2	-1	nt
COc1cc(Nc2ccc(C)cc2)c([N+](=O)[O-])nc1[N+](=O)[O-]	-8	-1	-59	-52	58*	3	50*
CCOc1cccc2cc(-c3csc(NC(=O)CCC(=O)NCCCN4CCC(C)CC4)n3)c(=O)oc12	nt	5	-8	-99	-185	3	-71
Cc1cc(-c2ccc(C)c(S(=O)(=O)N3CCN(c4ccc([N+](=O)[O-])cc4)CC3)c2)on1	-11	2	nt	-9	54*	-3	64*
SMILES	Gli-Sufu antag	UPR CHOP act	CHOP inhibitor	697 NFkB inh	Jurkat NFkB inh	XBP1 UPR activ	Jurkat NFkB conf
O=C(NNC(=O)c1ccco1)c1ccc(NS(=O)(=O)c2cccs2)cc1	-3	0	nt	9	4	2	nt
COc1ccccc1NC(=O)C(=O)N/N=C(\C)CC(=O)Nc1ccc(OCc2ccccc2)cc1	-16	-1	64	-25	-21	2	nt
CCN(CC(=O)Nc1ccc2c(c1)OCCO2)CC(=O)Nc1ccc(C)c(S(=O)(=O)N(C)C)c1	3	0	nt	-4	-2	-2	nt
Fc1ccccc1-c1nc(-c2ccncc2)no1	-90	-2	nt	-138	-87	-6	nt
O=C1c2cccc3cccc(c23)C(=O)N1c1ccc(O)cc1	-4	2	nt	18	15	0	nt
C/C(N)=C(/C#N)C(=O)CSc1nnc(-c2ccccc2Br)o1	-88	-1	-28	-217	-156	-4	-116
COc1ccc(NC(=O)c2ccc(NC(=O)CN3CCC(C(N)=O)CC3)cc2)cc1	-13	0	nt	-8	-16	1	nt
CC(=O)Nc1ccc(S(=O)(=O)N2c3ccc(F)cc3CCC2C)cc1 (configuration not stated)	-1	1	nt	-21	57*	3	42
Cc1ccccc1S(=O)(=O)Nc1nc2ccccc2nc1N1CCc2ccccc2C1	-15	2	6	-135	-166	2	-90
CCOC(=O)c1c(C)[nH]c(N=Nc2cccc(OC)c2)c1C	-110	2	64	-174	-209	2	-39
CCOc1ccccc1NC(=O)CCCNC(=O)Cn1cnc2sc(C)c(C)c2c1=O	-1	0	nt	3	3	-6	nt
CCOC(=O)c1c(C)[nH]c(C(=O)OCC(=O)c2ccccc2)c1C	-132	4	nt	-220	-193	-3	-151
COC(=O)c1cn(NC(=O)c2cc([N+](=O)[O-])ccc2F)c(=O)c2ccccc12	24	-1	57	-103	97*	-2	90*
CC1(NC(=O)Cc2c(Cl)cccc2Cl)CCS(=O)(=O)C1 (configuration not stated)	-2	-3	nt	11	-1	3	nt
CCC(C)(C)c1nnc(NC(=O)C2CC(=O)N(CCc3ccc(F)cc3)C2)s1 (configuration not stated)	4	-1	nt	5	9	2	nt
Cc1nn(-c2ccccc2)c(C)c1/C=N/NC(=O)c1cc(-c2ccc(Cl)s2)[nH]n1	10	-1	-30	-3	72*	20	34
Cc1ccc(S(=O)(=O)N2CCCCC2)cc1NC(=O)Cc1c[nH]c2ccccc12	1	2	5	-79	66*	-1	21
Cc1ccc(C(=O)NCC(=O)N2CCCC(C(F)(F)F)C2)s1 (configuration not stated)	-20	1	nt	-19	-15	2	nt
COc1ccc(-c2noc(N3CCC(C(=O)Nc4ccc(F)cc4)CC3)n2)cc1	-6	1	nt	31	18	2	nt
CC(C)(C)c1ccc(C(=O)Nc2ccccc2Cl)cc1	-137	1	31	-106	-249	-3	-167
